# Results as given in PubChem BioAssay AID624015 (Broad Institute, 2012).
# Target: Scavenger receptor class B member 1 (Mus musculus) (UniProt Q61009)
# Experiment: inhibitors of HDL-directed cholesterol efflux via mutant SR-BI, dose response, mechanism study for SR-BI HDL uptake inhibitor project, cell-based, ldlA CHO C384S mutant, [3H]cholesterol, powder samples, set 2 (AID 624015)
# Conditions: [3H]cholesterol efflux to HDL
# Procedure, shortened: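 Assay system: ldlA CHO cells expressing Cys384S-mutant SR-BI, radiolabel-loaded. Incubation: 1 h compound pre-incubation, then 2 h HDL efflux, 37 °C. Buffer or medium: HEPES pH 7.4 buffered medium, FAF-BSA equilibrated. Detection: scintillation counting, medium and cell lysate.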
# Scavenger receptor class B member 1 (Mus musculus), sequence (Q61009 whole entry, looked up): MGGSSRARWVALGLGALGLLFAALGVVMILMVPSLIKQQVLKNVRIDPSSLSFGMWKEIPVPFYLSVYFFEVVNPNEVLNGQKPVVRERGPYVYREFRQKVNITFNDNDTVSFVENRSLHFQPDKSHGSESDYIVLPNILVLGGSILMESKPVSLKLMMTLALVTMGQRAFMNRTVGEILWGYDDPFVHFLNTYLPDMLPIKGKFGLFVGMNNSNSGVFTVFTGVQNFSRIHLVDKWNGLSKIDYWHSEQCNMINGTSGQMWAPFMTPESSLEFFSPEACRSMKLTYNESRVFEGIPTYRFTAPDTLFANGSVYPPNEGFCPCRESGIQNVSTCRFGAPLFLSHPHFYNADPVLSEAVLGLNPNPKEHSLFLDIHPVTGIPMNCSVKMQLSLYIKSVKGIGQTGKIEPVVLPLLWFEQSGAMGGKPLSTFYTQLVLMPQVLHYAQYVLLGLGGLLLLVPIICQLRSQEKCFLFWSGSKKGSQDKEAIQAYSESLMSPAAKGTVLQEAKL
smiles,measurement,value
CC(C)NC(=O)Nc1ccc2c(c1)C(=O)N([C@H](C)CO)C[C@@H](C)[C@H](CN(C)S(=O)(=O)c1ccc(Cl)cc1)O2,AC50,250 nM
